≈ marks a conversion by molar mass, not a printed value. Starred links: 1 amine or outer side, 2 acyl side, 3 side chain; linkers in the order of their positions; H or OH if unused. Positions of bridges follow the written chain, without caps; N, C: chain ends. Non-standard residues stand in square brackets, D forms with d. Residues, ends and D or L forms follow the SMILES beside them. *: point of attachment. hTyr(3S-OH,4S-OH,3'-OSO3H) = N[C@H](C(=O)O)[C@H](O)[C@@H](O)c1ccc(O)c(OS(=O)(=O)O)c1; Orn(4R-OH,5R-OH) = O=C([C@H](C[C@@H](O)[C@@H](O)N[*:3])N[*:1])[*:2]; Pro(3S-OH,4S-Me) = C[C@H]1CN[C@H](C(=O)O)[C@H]1O; X1 = CCCCCOc1ccc(-c2cc(-c3ccc(C(=O)*)cc3)no2)cc1; Gln(3R-OH) = NC(=O)C[C@@H](O)[C@H](N)C(=O)O; Hyp = O=C(O)[C@@H]1C[C@@H](O)CN1
Columns and labels:
Assay type in all cases: functional
[1] = system: Candida dubliniensis; test: Antifungal activity against Candida dubliniensis FMR 10032 infected in immunosuppressed OF1 mouse assessed as fungal count in spleen at 1 mg/kg/day, iv […]
How it was run: (§1)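 Male OF1 mice, 10 per group, were immunosuppressed on infection day with cyclophosphamide 200 mg/kg i.p. plus 5-fluorouracil 150 mg/kg i.v., then challenged i.v. with 1.5 × 10^5 CFU. Drug was given at 1 mg/kg i.v. once daily for 5 days, starting 24 h after challenge. One day after treatment ended, kidney and spleen homogenates were plated in 10-fold dilutions on Sabouraud agar (35°C, 3 days) and mean log10 CFU was reported.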

[2] = system: Candida dubliniensis; test: Antifungal activity against Candida dubliniensis 10033 by hemocytometry
How it was run: (§2)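 Minimal fungicidal concentration from the broth dilution test, defined as the lowest drug level giving ≥99.9% reduction in CFU/ml. Inocula were adjusted by hemocytometer.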

[3] = system: Candida dubliniensis; test: Antifungal activity against Candida dubliniensis 10035 after 48 hrs; conditions: Candida dubliniensis, 10035, 48 h
How it was run: (§3)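 CLSI M27-A3 broth microdilution. Yeast inoculum was adjusted with a hemocytometer. MIC was read at 24 h or 48 h as the lowest concentration giving 50% growth inhibition.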

[4] = system: Candida dubliniensis; test: Antifungal activity against Candida dubliniensis FMR 10034 infected in immunosuppressed OF1 mouse assessed as fungal count in spleen at 1 mg/kg/day, iv […]; how it was run: as §1
[5] = system: Candida dubliniensis; test: Antifungal activity against Candida dubliniensis 10033 after 24 hrs; conditions: Candida dubliniensis, 10033, 24 h; how it was run: as §3
[6] = system: Candida dubliniensis; test: Antifungal activity against Candida dubliniensis 9456 after 24 hrs; conditions: Candida dubliniensis, 9456, 24 h; how it was run: as §3
[7] = system: Candida dubliniensis; test: Antifungal activity against Candida dubliniensis 10032 by hemocytometry; how it was run: as §2
[8] = system: Candida dubliniensis; test: Antifungal activity against Candida dubliniensis 9453 after 24 hrs; conditions: Candida dubliniensis, 9453, 24 h; how it was run: as §3
[9] = system: Candida dubliniensis; test: Antifungal activity against Candida dubliniensis 10033 after 48 hrs; conditions: Candida dubliniensis, 10033, 48 h; how it was run: as §3
[10] = system: Candida dubliniensis; test: Antifungal activity against Candida dubliniensis 9456 after 48 hrs; conditions: Candida dubliniensis, 9456, 48 h; how it was run: as §3
[11] = system: Candida dubliniensis; test: Antifungal activity against Candida dubliniensis FMR 10034 infected in OF1 mouse assessed as fungal count in kidney at 10 mg/kg/day, iv […]
How it was run: (§4)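 Immunocompetent male OF1 mice, 10 per group, were challenged i.v. with 1.5 × 10^7 CFU. Drug was given i.v. once daily at 1 or 10 mg/kg for 3 days, starting 24 h post-challenge; controls were untreated. Mice were killed 1 day after the last dose. Kidneys and spleen were homogenized in saline, serial 10-fold dilutions were plated on Sabouraud agar at 35°C for 3 days, and mean log10 CFU was reported.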

[12] = system: Candida dubliniensis; test: Antifungal activity against Candida dubliniensis 10034 after 24 hrs; conditions: Candida dubliniensis, 10034, 24 h; how it was run: as §3
[13] = system: Candida dubliniensis; test: Antifungal activity against Candida dubliniensis FMR 10032 infected in OF1 mouse assessed as fungal count in kidney at 10 mg/kg/day, iv […]; how it was run: as §4
[14] = system: Candida dubliniensis; test: Antifungal activity against Candida dubliniensis 10032 after 24 hrs; conditions: Candida dubliniensis, 10032, 24 h; how it was run: as §3
[15] = system: Candida dubliniensis; test: Antifungal activity against Candida dubliniensis FMR 10032 infected in OF1 mouse assessed as fungal count in spleen at 10 mg/kg/day, iv […]; how it was run: as §4
[16] = system: Candida dubliniensis; test: Antifungal activity against Candida dubliniensis 10031 after 24 hrs; conditions: Candida dubliniensis, 10031, 24 h; how it was run: as §3
[17] = system: Candida dubliniensis; test: Antifungal activity against Candida dubliniensis 10031 by hemocytometry; how it was run: as §2
[18] = system: Candida dubliniensis; test: Antifungal activity against Candida dubliniensis 10031 after 48 hrs; conditions: Candida dubliniensis, 10031, 48 h; how it was run: as §3
[19] = system: Candida dubliniensis; test: Antifungal activity against Candida dubliniensis FMR 10034 infected in immunosuppressed OF1 mouse assessed as fungal count in kidney at 1 mg/kg/day, iv […]; how it was run: as §1
[20] = system: Candida dubliniensis; test: Antifungal activity against Candida dubliniensis FMR 10034 infected in OF1 mouse assessed as fungal count in spleen at 1 mg/kg/day, iv […]; how it was run: as §4
[21] = system: Candida dubliniensis; test: Antifungal activity against Candida dubliniensis FMR 10034 infected in OF1 mouse assessed as fungal count in spleen at 10 mg/kg/day, iv […]; how it was run: as §4
[22] = system: Candida dubliniensis; test: Antifungal activity against Candida dubliniensis 10032 after 48 hrs; conditions: Candida dubliniensis, 10032, 48 h; how it was run: as §3
[23] = system: Candida dubliniensis; test: Antifungal activity against Candida dubliniensis FMR 10032 infected in OF1 mouse assessed as fungal count in spleen at 1 mg/kg/day, iv […]; how it was run: as §4
[24] = system: Candida dubliniensis; test: Antifungal activity against Candida dubliniensis FMR 10032 infected in OF1 mouse assessed as fungal count in kidney at 1 mg/kg/day, iv […]; how it was run: as §4
[25] = system: Candida dubliniensis; test: Antifungal activity against Candida dubliniensis 9456 by hemocytometry; how it was run: as §2
[26] = system: Candida dubliniensis; test: Antifungal activity against Candida dubliniensis FMR 10032 infected in immunosuppressed OF1 mouse assessed as fungal count in kidney at 1 mg/kg/day, iv […]; how it was run: as §1
[27] = system: Candida dubliniensis; test: Antifungal activity against Candida dubliniensis 9453 by hemocytometry; how it was run: as §2
[28] = system: Candida dubliniensis; test: Antifungal activity against Candida dubliniensis 10034 by hemocytometry; how it was run: as §2
[29] = system: Candida dubliniensis; test: Antifungal activity against Candida dubliniensis 10035 after 24 hrs; conditions: Candida dubliniensis, 10035, 24 h; how it was run: as §3
[30] = system: Candida dubliniensis; test: Antifungal activity against Candida dubliniensis 10034 assessed as compound concentration at which paradoxical growth of observed after 48 hrs
How it was run: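 In the same broth dilution (CLSI M27-A3) tests, read at 24 or 48 h, this is the range of drug concentrations over which paradoxical growth appeared. It was not set when growth occurred across the whole tested range (trailing).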

[31] = system: Candida dubliniensis; test: Antifungal activity against Candida dubliniensis 9453 after 48 hrs; conditions: Candida dubliniensis, 9453, 48 h; how it was run: as §3
[32] = system: Candida dubliniensis; test: Antifungal activity against Candida dubliniensis FMR 10034 infected in OF1 mouse assessed as fungal count in kidney at 1 mg/kg/day, iv […]; how it was run: as §4
[33] = system: Candida dubliniensis; test: Antifungal activity against Candida dubliniensis 10034 after 48 hrs; conditions: Candida dubliniensis, 10034, 48 h; how it was run: as §3

With CCCCCOc1ccc(-c2cc(-c3ccc(C(=O)N[C@H]4C[C@@H](O)[C@@H](O)NC(=O)[C@@H]5[C@@H](O)[C@@H](C)CN5C(=O)[C@H]([C@H](O)CC(N)=O)NC(=O)[C@H]([C@H](O)[C@@H](O)c5ccc(O)c(OS(=O)(=O)O)c5)NC(=O)[C@@H]5C[C@@H](O)CN5C(=O)[C@H]([C@@H](C)O)NC4=O)cc3)no2)cc1 [MICAFUNGIN] (X1-[Orn(4R-OH,5R-OH)]T[Hyp][hTyr(3S-OH,4S-OH,3'-OSO3H)][Gln(3R-OH)][Pro(3S-OH,4S-Me)]; lactam 1-C) the log10cfu [1] was 2.62, the MFC [2] was 2 µg/mL (≈ 1.57 µM) and the MIC50 [3] was 0.03 µg/mL (≈ 0.0236 µM). For the same molecule, the log10cfu [4] was 3.26, the MIC50 [5] was 0.125 µg/mL (≈ 0.0984 µM) and the MIC50 [6] was 0.06 µg/mL (≈ 0.0472 µM). The MFC [7] was 4 µg/mL (≈ 3.15 µM), the MIC50 [8] was 0.125 µg/mL (≈ 0.0984 µM) and the MIC50 [9] was 0.25 µg/mL (≈ 0.197 µM). It also gave an MIC50 [10] of 0.125 µg/mL (≈ 0.0984 µM), a log10cfu [11] of 4.69 and an MIC50 [12] of 0.06 µg/mL (≈ 0.0472 µM). For the same molecule, the log10cfu [13] was 3.23, the MIC50 [14] was under 0.03 µg/mL and the log10cfu [15] was 3.58. For the same molecule, the MIC50 [16] was 0.125 µg/mL (≈ 0.0984 µM), the MFC [17] was over 16 µg/mL and the MIC50 [18] was 0.125 µg/mL (≈ 0.0984 µM). It also gave a log10cfu [19] of 6.47, a log10cfu [20] of 4.79 and a log10cfu [21] of 4.18. For the same molecule, the MIC50 [22] was 0.125 µg/mL (≈ 0.0984 µM), the log10cfu [23] was 3.97 and the log10cfu [24] was 4.25. It also gave an MFC [25] of over 16 µg/mL, a log10cfu [26] of 5.47 and an MFC [27] of over 16 µg/mL. It also gave an MFC [28] of over 16 µg/mL, an MIC50 [29] of 0.03 µg/mL (≈ 0.0236 µM) and an Activity [30] of 2 µg/mL. For the same molecule, the MIC50 [31] was 0.125 µg/mL (≈ 0.0984 µM), the log10cfu [32] was 6.33 and the MIC50 [33] was 0.125 µg/mL (≈ 0.0984 µM).

— ChEMBL document CHEMBL1649289, “Paradoxical growth of Candida dubliniensis does not preclude in vivo response to echinocandin therapy” (2009)
